Blank lines part the entries; values can stand above or below the compound they belong to.
Key:
[1] = molecular target: T1, hERG (KCNH2) (Homo sapiens, UniProt Q12809); experiment: Inhibition of hERG transiently transfected in CHO cells at 10 uM at -100 mV holding potential by whole-cell patch clamp electrophysiology method relative to control; type: toxicity, cell-based; settings: CHO cells transiently transfected with hERG
[2] = molecular target: T2, Potassium channel subfamily T member 1 (Homo sapiens, UniProt Q5JUK3); experiment: Inhibition of human KCNT1 (98 to 354 residues) expressed in CHO cells assessed as reduction in thallium fluorescent signal incubated for 15 mins followed by LOX addition measured after 15 mins by FluxOR green dye based fluorescence analysis; type: cell-based
T2 sequence (Q5JUK3 whole entry): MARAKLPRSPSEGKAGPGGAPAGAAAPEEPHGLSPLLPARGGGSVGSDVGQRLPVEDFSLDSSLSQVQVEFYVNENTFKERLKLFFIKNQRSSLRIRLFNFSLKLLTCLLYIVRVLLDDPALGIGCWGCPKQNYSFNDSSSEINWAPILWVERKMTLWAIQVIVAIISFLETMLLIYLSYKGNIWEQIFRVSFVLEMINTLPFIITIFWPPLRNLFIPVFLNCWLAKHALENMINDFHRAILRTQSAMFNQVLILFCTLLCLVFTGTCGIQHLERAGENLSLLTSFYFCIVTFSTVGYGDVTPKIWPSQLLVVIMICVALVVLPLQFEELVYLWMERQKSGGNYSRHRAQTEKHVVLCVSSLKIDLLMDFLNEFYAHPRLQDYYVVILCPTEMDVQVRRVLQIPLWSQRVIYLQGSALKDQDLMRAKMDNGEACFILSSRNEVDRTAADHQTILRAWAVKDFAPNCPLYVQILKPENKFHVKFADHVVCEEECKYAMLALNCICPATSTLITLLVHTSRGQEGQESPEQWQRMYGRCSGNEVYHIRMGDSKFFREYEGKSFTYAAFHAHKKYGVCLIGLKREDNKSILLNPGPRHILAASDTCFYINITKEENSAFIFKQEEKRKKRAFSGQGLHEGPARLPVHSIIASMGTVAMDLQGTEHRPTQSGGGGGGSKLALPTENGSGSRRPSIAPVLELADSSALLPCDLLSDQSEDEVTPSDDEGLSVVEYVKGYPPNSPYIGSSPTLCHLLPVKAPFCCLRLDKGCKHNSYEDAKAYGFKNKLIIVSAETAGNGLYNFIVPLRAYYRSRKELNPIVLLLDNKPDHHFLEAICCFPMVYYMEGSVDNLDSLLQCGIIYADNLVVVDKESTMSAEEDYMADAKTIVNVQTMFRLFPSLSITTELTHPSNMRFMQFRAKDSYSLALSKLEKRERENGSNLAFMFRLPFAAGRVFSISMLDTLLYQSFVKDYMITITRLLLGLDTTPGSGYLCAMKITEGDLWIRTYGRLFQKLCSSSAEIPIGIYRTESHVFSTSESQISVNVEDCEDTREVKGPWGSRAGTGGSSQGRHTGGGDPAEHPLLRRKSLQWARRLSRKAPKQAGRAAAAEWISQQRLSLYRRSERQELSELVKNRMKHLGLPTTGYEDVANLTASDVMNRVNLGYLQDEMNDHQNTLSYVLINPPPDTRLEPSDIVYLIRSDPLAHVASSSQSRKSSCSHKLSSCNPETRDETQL

[3] = Intrinsic clearance in human liver microsomes incubated upto 60 mins in presence of NADPH and UDPGA by LC-MS analysis; type: ADME, Microsome; settings: read-out: CLH
[4] = molecular target: Voltage-gated inwardly rectifying potassium channel KCNH2 (Homo sapiens, UniProt Q12809); experiment: Inhibition of hERG transiently transfected in CHO cells at 10 uM at -100 mV holding potential by whole-cell patch clamp electrophysiology method; type: toxicity, cell-based
In short: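 hERG transiently expressed in CHO cells (eGFP co-transfection marker) and recorded by whole-cell patch clamp at 20–22 °C, 24 h post-transfection. […] Pipette (mM): 140 KCl, 2 MgCl2, 10 EGTA, 10 HEPES, 5 Mg-ATP. Protocol: 1 s steps from −80 to +60 mV, then 140 ms at −100 mV. Tail current at −100 mV read as I_drug/I_CTL with 10 μM drug; ≥3 cells.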

[5] = Stability in human plasma assessed as compound remaining incubated upto 120 mins […] by LC-MS analysis; type: ADME, cell-free; settings: read-out: Stability
In short: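 Human plasma prewarmed to 37 °C and centrifuged; compound added at 37 °C. Samples taken at 0, 30, 60, 90 and 120 min, quenched into ice-cold methanol with internal standard, and measured by LC-MS as % remaining relative to 0 min. Duplicates; procaine as control.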

[6] = molecular target: T3, Potassium channel subfamily T member 2 (Homo sapiens, UniProt Q6UVM3); experiment: Inhibition of human KCNT2 expressed in HEK cells at +60 mV holding potential by whole-cell patch clamp electrophysiology method; type: cell-based
T3 sequence (Q6UVM3 whole entry): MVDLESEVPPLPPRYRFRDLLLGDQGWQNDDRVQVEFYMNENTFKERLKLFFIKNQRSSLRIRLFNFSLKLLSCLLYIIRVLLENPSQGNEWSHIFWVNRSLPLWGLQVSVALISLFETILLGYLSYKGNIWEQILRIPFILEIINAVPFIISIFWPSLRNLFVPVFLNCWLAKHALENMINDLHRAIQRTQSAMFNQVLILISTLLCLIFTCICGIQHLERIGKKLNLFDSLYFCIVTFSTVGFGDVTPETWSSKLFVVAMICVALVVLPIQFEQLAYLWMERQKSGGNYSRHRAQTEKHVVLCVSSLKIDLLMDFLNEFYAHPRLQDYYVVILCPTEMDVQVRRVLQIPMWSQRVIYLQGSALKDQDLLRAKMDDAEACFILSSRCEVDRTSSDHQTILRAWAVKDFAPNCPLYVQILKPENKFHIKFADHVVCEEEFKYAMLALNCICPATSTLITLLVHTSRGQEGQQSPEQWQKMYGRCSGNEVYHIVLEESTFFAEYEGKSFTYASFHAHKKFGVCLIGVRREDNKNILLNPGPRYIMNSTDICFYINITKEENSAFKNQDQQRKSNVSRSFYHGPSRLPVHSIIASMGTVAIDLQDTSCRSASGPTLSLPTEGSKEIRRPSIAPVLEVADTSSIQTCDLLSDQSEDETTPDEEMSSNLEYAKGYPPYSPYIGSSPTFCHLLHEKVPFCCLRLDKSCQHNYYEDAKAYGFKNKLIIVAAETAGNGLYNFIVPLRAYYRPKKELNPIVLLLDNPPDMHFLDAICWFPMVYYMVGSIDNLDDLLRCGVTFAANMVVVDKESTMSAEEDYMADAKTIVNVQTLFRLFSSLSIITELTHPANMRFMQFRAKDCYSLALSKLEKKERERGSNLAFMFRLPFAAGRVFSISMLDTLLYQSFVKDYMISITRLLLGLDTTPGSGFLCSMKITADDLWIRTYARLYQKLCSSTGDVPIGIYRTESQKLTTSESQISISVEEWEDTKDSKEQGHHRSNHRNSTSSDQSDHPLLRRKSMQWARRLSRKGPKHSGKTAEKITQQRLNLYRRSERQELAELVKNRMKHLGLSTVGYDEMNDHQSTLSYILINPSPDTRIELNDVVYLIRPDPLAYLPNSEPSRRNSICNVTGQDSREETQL
In short: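 Human KCNT2 transiently expressed in HEK cells and recorded by whole-cell patch clamp at 20–22 °C, 24 h after transfection. Pipette (mM): 130 KCl, 10 NaCl, 10 HEPES, 5 EGTA, pH 7.3–7.4, with ATP omitted. Each cell received one perfused concentration; DMSO ≤0.3%. Current at the end of the depolarizing pulse was normalized and fitted to a binding isotherm with Hill coefficient; ≥6 determinations per point, mean ± SEM.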

[7] = Plasma protein binding in human at 10 uM incubated for 4 hrs by rapid equilibrium dialysis based LC-MS/MS analysis; type: ADME, cell-free; settings: read-out: PPB
[8] = molecular target: T1, hERG (KCNH2); experiment: Inhibition of hERG expressed in HEK293 cells at 10 uM by whole-cell patch clamp electrophysiology method relative to control; type: toxicity, cell-based; settings: HEK293 cells that express hERG
[9] = molecular target: T1, hERG (KCNH2); experiment: Inhibition of hERG expressed in HEK293 cells at 10 uM by thallium flux assay relative to control; settings: HEK293 cells that express hERG

T1 sequence (Q12809 whole entry, the tested form may be a part): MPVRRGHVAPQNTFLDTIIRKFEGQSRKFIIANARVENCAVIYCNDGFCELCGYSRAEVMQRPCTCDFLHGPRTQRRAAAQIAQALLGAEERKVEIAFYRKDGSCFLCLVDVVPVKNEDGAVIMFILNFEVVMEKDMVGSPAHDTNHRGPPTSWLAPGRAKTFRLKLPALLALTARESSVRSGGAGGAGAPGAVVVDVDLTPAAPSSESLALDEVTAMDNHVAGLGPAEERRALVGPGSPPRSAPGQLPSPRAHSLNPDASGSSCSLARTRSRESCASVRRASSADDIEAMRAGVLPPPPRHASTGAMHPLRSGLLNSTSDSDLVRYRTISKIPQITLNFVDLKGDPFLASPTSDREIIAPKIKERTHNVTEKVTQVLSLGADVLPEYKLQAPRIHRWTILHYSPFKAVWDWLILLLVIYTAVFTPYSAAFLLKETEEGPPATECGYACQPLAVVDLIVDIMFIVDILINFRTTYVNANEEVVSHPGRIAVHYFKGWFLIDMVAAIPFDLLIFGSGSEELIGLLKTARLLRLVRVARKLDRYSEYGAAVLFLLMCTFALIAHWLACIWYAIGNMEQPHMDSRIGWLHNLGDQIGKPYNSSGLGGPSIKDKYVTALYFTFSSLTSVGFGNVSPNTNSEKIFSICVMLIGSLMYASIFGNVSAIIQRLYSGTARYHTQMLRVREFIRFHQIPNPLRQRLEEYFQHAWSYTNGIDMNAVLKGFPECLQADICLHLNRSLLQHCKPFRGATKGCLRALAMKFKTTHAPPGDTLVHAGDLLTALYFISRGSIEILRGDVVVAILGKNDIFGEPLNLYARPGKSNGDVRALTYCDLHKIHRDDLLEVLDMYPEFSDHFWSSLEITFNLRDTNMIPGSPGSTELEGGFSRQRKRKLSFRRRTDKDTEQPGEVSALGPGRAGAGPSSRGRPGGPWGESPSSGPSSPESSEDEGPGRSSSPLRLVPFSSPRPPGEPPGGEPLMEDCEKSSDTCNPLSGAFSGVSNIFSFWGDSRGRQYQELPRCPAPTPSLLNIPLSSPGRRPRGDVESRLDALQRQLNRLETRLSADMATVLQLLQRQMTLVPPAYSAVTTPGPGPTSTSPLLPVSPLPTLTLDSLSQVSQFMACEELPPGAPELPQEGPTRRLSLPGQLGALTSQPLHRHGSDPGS
Sequence of Voltage-gated inwardly rectifying potassium channel KCNH2 (Q12809 whole entry): as the sequence (Q12809 whole entry, the tested form may be a part) above

IC50 [2]: 5.5 µM
Compound: CC(C)(C)CNC(=O)Nc1ccc2c(c1)CCN2Cc1ccc(F)cc1
inhibition at 10 µM [1]: 30%

CLint scaled [3]: < 1 mL/min/kg
remaining at 2 h [5]: < 80%
IC50 [6]: 1.27 µM
fraction unbound at 4 h, 10 µM [7]: 0.01
Compound: O=S(=O)(Nc1ccc2c(c1)CCN2Cc1ccc(C(F)(F)F)cc1C(F)(F)F)C1CCCCC1
inhibition (INH) [4]: Not Active

CLint scaled [3]: < 80 mL/min/kg
remaining at 2 h [5]: < 80%
fraction unbound at 4 h, 10 µM [7]: 0.01
Compound: O=C(NCc1ccccc1)[C@H](Cc1c[nH]c2ccccc12)NCc1ccc(Oc2ccccc2)cc1
inhibition (INH) [4]: Not Active

remaining at 2 h [5]: 0%
Compound: CCOC(=O)[C@@H]1CS[C@@]2(C(=O)Nc3ccc(Br)cc32)N1C(=O)c1ccc(Cl)cc1
inhibition (INH) [4]: Not Active

More lines, now with the values behind:

Compound: O=C(Nc1cccc(C(F)(F)F)c1)c1ccc2nc(N3C(=O)c4ccccc4C3=O)sc2c1
inhibition at 10 µM [8]: 15%

Compound: Cc1cc(O)ccc1N/C=C/C(=O)c1ccccc1
inhibition at 10 µM [8]: 15%

Compound: Oc1ccc2ccccc2c1CNCCc1c[nH]c2ccccc12
inhibition at 10 µM [1]: 30%
IC50 [2]: 8.7 µM

Compound: COc1ccc(Cl)cc1NC(=O)CN1CCN(S(=O)(=O)N2CCC(C)CC2)CC1
inhibition at 10 µM [9]: 40%

Reference: ChEMBL document CHEMBL5512679, “In Silico Assisted Identification, Synthesis, and In Vitro Pharmacological Characterization of Potent and Selective Blockers of the Epilepsy-Associated KCNT1 Channel” (J Med Chem, 2024)
